ChEMBL document CHEMBL1151445, “Molecular epidemiology and mechanisms of carbapenem resistance in Pseudomonas aeruginosa isolates from Spanish hospitals” (2007)
≈ marks a conversion by molar mass, not a printed value.

Assays:
Pseudomonas aeruginosa [1] = test: Antimicrobial activity against Pseudomonas aeruginosa GY3 producing blaVIM-2 by E-test; format: functional
Pseudomonas aeruginosa [2] = test: Antimicrobial activity against carbapenem-susceptible Pseudomonas aeruginosa clinical isolate assessed as resistant isolates; format: functional
Pseudomonas aeruginosa [3] = test: Antimicrobial activity against carbapenem-resistant Pseudomonas aeruginosa clinical isolate assessed as resistant isolates; format: functional
Pseudomonas aeruginosa [4] = test: Antimicrobial activity against Pseudomonas aeruginosa PAO1 by E-test; format: functional
Pseudomonas aeruginosa [5] = test: Antimicrobial activity against Pseudomonas aeruginosa PAO1 harboring pV2GY3 with blaVIM-2 and aac(6)'-32 by E-test; format: functional
How it was run: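 Plasmid DNA from clinical strain GY3 was electroporated into PAO1. Transformants were selected on Luria-Bertani agar with 8 μg imipenem/ml and checked with MBL Etest strips and PCR for the MBL gene. MICs for the transformant were determined by Etest.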

Escherichia coli [6] = test: Antimicrobial activity against Escherichia coli XL1-Blue by E-test; format: functional
Escherichia coli [7] = test: Antimicrobial activity against Escherichia coli XL1-Blue harboring pGTAAC-32 with cloned aac(6)'-32 by E-test
Pseudomonas aeruginosa [8] = test: Antimicrobial activity against carbapenem-resistant Pseudomonas aeruginosa clinical isolate; format: functional
Pseudomonas aeruginosa [9] = test: Antimicrobial activity against carbapenem-resistant Pseudomonas aeruginosa clinical isolate

Row | Compound | MIC (Pseudomonas aeruginosa [1]) [µg/mL] | Activity (Pseudomonas aeruginosa [2]) [%] | Activity (Pseudomonas aeruginosa [3]) [%] | MIC (Pseudomonas aeruginosa [4]) [µg/mL] | MIC (Pseudomonas aeruginosa [5]) [µg/mL] | MIC (Escherichia coli [6]) [µg/mL] | MIC (Escherichia coli [7]) [µg/mL] | MIC (Pseudomonas aeruginosa [8]) [µg/mL] | MIC (Pseudomonas aeruginosa [9]) [µg/mL]
1 | CC(C)(O/N=C(\C(=O)N[C@@H]1C(=O)N2C(C(=O)[O-])=C(C[n+]3ccccc3)CS[C@H]12)c1csc(N)n1)C(=O)O [CEFTAZIDIME] | 16 (≈ 29.3 µM) | 11 | 46 | 1.5 (≈ 2.74 µM) | 24 (≈ 43.9 µM) |  |  |  | 
2 | C[C@@H](O)[C@H]1C(=O)N2C(C(=O)O)=C(SCCNC=N)C[C@H]12 [IMIPENEM ANHYDROUS] | > 32 |  | 95 | 2 (≈ 6.68 µM) | > 32 |  |  |  | 
3 | CO/N=C(\C(=O)N[C@@H]1C(=O)N2C(C(=O)[O-])=C(C[N+]3(C)CCCC3)CS[C@H]12)c1csc(N)n1 | 16 (≈ 33.3 µM) |  |  | 1.5 (≈ 3.12 µM) | 16 (≈ 33.3 µM) |  |  |  | 
4 | CCN1CCN(C(=O)N[C@@H](C(=O)N[C@@H]2C(=O)N3[C@@H]2SC(C)(C)[C@@H]3C(=O)O)c2ccccc2)C(=O)C1=O [PIPERACILLIN] | 16 (≈ 30.9 µM) | 9 | 28 | 2 (≈ 3.86 µM) | 16 (≈ 30.9 µM) |  |  |  | 
5 | C[C@H]1[C@H](NC(=O)/C(=N\OC(C)(C)C(=O)O)c2csc(N)n2)C(=O)N1S(=O)(=O)O [AZTREONAM] | 2 (≈ 4.59 µM) |  |  |  | 2 (≈ 4.59 µM) |  |  |  | 
6 | CC1(C)S[C@@H]2[C@H](NC(=O)[C@H](C(=O)O)c3ccsc3)C(=O)N2[C@H]1C(=O)O [TICARCILLIN] | > 256 | 11 | 34 | 12 (≈ 31.2 µM) | > 256 |  |  |  | 
7 | NCC[C@H](O)C(=O)N[C@@H]1C[C@H](N)[C@@H](O[C@H]2O[C@H](CN)[C@@H](O)[C@H](O)[C@H]2O)[C@H](O)[C@H]1O[C@H]1O[C@H](CO)[C@@H](O)[C@H](N)[C@H]1O [AMIKACIN] | 64 (≈ 109 µM) | 9 | 19 | 3 (≈ 5.12 µM) | 48 (≈ 82 µM) | 0.75 (≈ 1.28 µM) | 1.5 (≈ 2.56 µM) |  | 
8 | CC1COc2c(N3CCN(C)CC3)c(F)cc3c(=O)c(C(=O)O)cn1c23 (stereo not drawn) [OFLOXACIN] |  | 32 | 68 |  |  |  |  |  | 
9 | NC[C@H]1O[C@H](O[C@H]2[C@H](O)[C@@H](O[C@H]3O[C@H](CO)[C@@H](O)[C@H](N)[C@H]3O)[C@H](N)C[C@@H]2N)[C@H](N)C[C@@H]1O [TOBRAMYCIN] | > 256 | 9 | 44 | 0.75 (≈ 1.6 µM) | 64 (≈ 137 µM) | 0.38 (≈ 0.813 µM) | 6 (≈ 12.8 µM) |  | 
10 | GENTAMICIN | 32 | 26 | 59 | 2 | 16 | 0.19 |  |  | 
11 | O=C(O)c1cn(C2CC2)c2cc(N3CCNCC3)c(F)cc2c1=O [CIPROFLOXACIN] | > 32 |  |  |  |  |  |  |  | 
12 | C[C@@H](O)[C@H]1C(=O)N2C(C(=O)O)=C(S[C@@H]3CN[C@H](C(=O)N(C)C)C3)[C@H](C)[C@H]12 [MEROPENEM] | 16 (≈ 41.7 µM) |  | 68 | 0.38 (≈ 0.991 µM) | 16 (≈ 41.7 µM) |  |  | 8 (≈ 20.9 µM) | 8 (≈ 20.9 µM)
